Measurements as given in ChEMBL document CHEMBL1152657, “1-(2-((Z)-6-(2-(Trifluoromethyl)phenyl)hexa-3-en-1,5-diynyl)phenyl)piperidin-2-one as a new potent apoptosis agent” (2009).
Calls of active or inactive are those of the source. The rule behind the calls is not given here.

How the values were obtained:
K562 [1] = experiment: Growth inhibition of human K562 cells; type: functional
Outline: (§1)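 Tested in the NCI in vitro antitumor screening protocol on human tumor lines. The value is the concentration giving 50% reduction in cell growth.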

CCRF-CEM = experiment: Growth inhibition of human CCRF-CEM cells; type: functional; outline: as §1
HOP-62 = experiment: Growth inhibition of human HOP62 cells; type: functional; outline: as §1
HCT-15 = experiment: Growth inhibition of human HCT15 cells; type: functional; outline: as §1
HCC 2998 = experiment: Growth inhibition of human HCC2998 cells; type: functional; outline: as §1
SNB-75 = experiment: Growth inhibition of human SNB75 cells; type: functional; outline: as §1
M14 = experiment: Growth inhibition of human M14 cells; type: functional; outline: as §1
UACC-62 = experiment: Growth inhibition of human UACC62 cells; type: functional; outline: as §1
OVCAR-3 = experiment: Growth inhibition of human OVCAR-3 cells; type: functional; outline: as §1
ACHN = experiment: Growth inhibition of human ACHN cells; type: functional; outline: as §1
DU-145 = experiment: Growth inhibition of human DU145 cells; type: functional; outline: as §1
MDA-MB-231 = experiment: Growth inhibition of human MDA-MB-231 cells; type: functional; outline: as §1
MDA-MB-435 = experiment: Growth inhibition of human MDA-MB-435 cells; type: functional; outline: as §1
K562 [2] = experiment: Cell cycle arrest in human K562 cells assessed as accumulation at G0/G1 phase at 10 uM after 24 hrs by flow cytometry; type: functional
Outline: (§2)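 K-562 cells (RPMI 1640, 10% fetal calf serum, 37 °C, 5% CO2) were exposed for 24 h, then fixed in ice-cold 70% ethanol for 30 min. They were treated with RNase A (1 mg/ml, 37 °C, 30 min) and stained with propidium iodide and Triton X-100 solution for 30 min in the dark. DNA content was read on 10,000 events by flow cytometry, and the sub-G1 region was gated as apoptotic.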

K562 [3] = experiment: Cell cycle arrest in human K562 cells assessed as accumulation at S phase at 10 uM after 24 hrs by flow cytometry; type: functional; outline: as §2
K562 [4] = experiment: Cell cycle arrest in human K562 cells assessed as accumulation at G2/M phase at 10 uM after 24 hrs by flow cytometry; type: functional; outline: as §2
K562 [5] = experiment: Cell cycle arrest in human K562 cells assessed as accumulation at SubG1 phase at 10 uM after 24 hrs by flow cytometry; type: functional; outline: as §2
K562 [6] = experiment: Cell cycle arrest in human K562 cells assessed as accumulation at G0/G1 phase at 50 uM after 24 hrs by flow cytometry; type: functional; outline: as §2
K562 [7] = experiment: Cell cycle arrest in human K562 cells assessed as accumulation at S phase at 50 uM after 24 hrs by flow cytometry; type: functional; outline: as §2
K562 [8] = experiment: Cell cycle arrest in human K562 cells assessed as accumulation at G2/M phase at 50 uM after 24 hrs by flow cytometry; type: functional; outline: as §2
K562 [9] = experiment: Cell cycle arrest in human K562 cells assessed as accumulation at SubG1 phase at 50 uM after 24 hrs by flow cytometry; type: functional; outline: as §2
K562 [10] = experiment: Cell cycle arrest in human K562 cells assessed as accumulation at G1 phase at 50 uM after 24 hrs by flow cytometry; type: functional; outline: as §2
K562 [11] = experiment: Cell cycle arrest in human K562 cells assessed as apoptotic cells at 50 uM after 24 hrs by flow cytometry; type: functional; outline: as §2
HeLa = experiment: Induction of microtubule depolymerization in human HeLa cells at 50 uM after 2 hrs by immunocytochemistry; type: functional, cell-based
Outline: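 HeLa cells were grown 24 h on coverslips, then treated at 37 °C. They were fixed in 4% paraformaldehyde for 5 min and permeabilized with 0.5% Triton X-100. After blocking with 5% goat serum/1% BSA, cells were stained with anti-ninein and anti-tubulin (45 min, 37 °C), then Alexa-conjugated secondaries and DAPI. Imaging was by confocal microscopy with a 100x objective.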

K562 [12] = experiment: Induction of apoptosis in human K562 cells assessed as increase in caspase-3 activity by colorimetric assay; type: functional, cell-based
Outline: (§3)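 Treated K-562 cells (1×10^6 cells/ml) were PBS-washed and lysed on ice for 10 min, and the cytosolic supernatant was cleared at 18,000 g. Protein was measured by BCA. Lysate protein was incubated with caspase-specific colorigenic substrate in 2X reaction buffer with 10 mM DTT at 37 °C for 1 h, and absorbance was read at 405 nm.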

K562 [13] = experiment: Induction of apoptosis in human K562 cells assessed as increase in caspase-9 activity at 25 uM by colorimetric assay; type: functional, cell-based; outline: as §3
K562 [14] = experiment: Induction of apoptosis in human K562 cells assessed as increase in caspase-9 activity at 50 uM by colorimetric assay; type: functional, cell-based; outline: as §3
K562 [15] = experiment: Induction of apoptosis in human K562 cells assessed as upregulation of Bax protein level after 24 hrs by Western blot; type: functional, cell-based
Outline: (§4)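 Cells were dosed at several concentrations for 24 h and lysed in Tris-HCl pH 7.5 NP-40 buffer with phosphatase inhibitors. Equal protein was run on SDS-PAGE and transferred to PVDF. Membranes were blocked with 5% nonfat milk in TBST for 1 h, then immunoblotted.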

K562 [16] = experiment: Induction of apoptosis in human K562 cells assessed as down-regulation of Bcl2 protein level after 24 hrs by Western blot; type: functional, cell-based; outline: as §4
K562 [17] = experiment: Induction of apoptosis in human K562 cells assessed as downregulation of XIAP protein level after 24 hrs by Western blot; type: functional, cell-based; outline: as §4
K562 [18] = experiment: Induction of apoptosis in human K562 cells assessed as PARP cleavage after 24 hrs by Western blot; type: functional, cell-based; outline: as §4
K562 [19] = experiment: Induction of apoptosis in human K562 cells assessed as cytochrome-C release after 24 hrs by Western blot; type: functional, cell-based; outline: as §4

GI50 (K562 [1]) | GI50 (CCRF-CEM) | GI50 (HCT-15) | GI50 (HCC 2998) | GI50 (OVCAR-3) | GI50 (ACHN) | GI50 (DU-145) | GI50 (MDA-MB-231) | GI50 (MDA-MB-435) | Compound | GI50 (HOP-62) | GI50 (SNB-75) | GI50 (M14) | GI50 (UACC-62) | Activity (K562 [2]) | Activity (K562 [3]) | Activity (K562 [4]) | Activity (K562 [5]) | Activity (K562 [6]) | Activity (K562 [7]) | Activity (K562 [8]) | further results
8.56 µM | 1560 nM | 1530 nM | 950 nM | 870 nM | 2.67 µM | 1.68 µM | 1160 nM | 600 nM | O=C1CCCCN1c1ccccc1C#C/C=C\C#Cc1ccccc1C(F)(F)F | 0.89 µM | 1610 nM | 900 nM | 1440 nM | 8.9% | 12.9% | 78.3% | 23.9% | 40.3% | 0% | 59.7% | Activity (K562 [9]): 31.57%; Activity (K562 [10]): 27.7%; Activity (K562 [11]): 51%; Activity (HeLa): Active; Activity (K562 [12]): Dose-dependent effect; Activity (K562 [13]): Active; Activity (K562 [14]): Active; Activity (K562 [15]): Dose-dependent effect; Activity (K562 [16]): Dose-dependent effect; Activity (K562 [17]): Dose-dependent effect; Activity (K562 [18]): Active; Activity (K562 [19]): Dose-dependent effect
2.29 µM | 790 nM | 3350 nM | 4190 nM | 1790 nM | 4.08 µM | 1.93 µM | 2170 nM | 750 nM | CCC(=O)Nc1ccccc1C#C/C=C\C#Cc1ccccc1SC | 2.52 µM | 630 nM | 1790 nM | 1690 nM | 22.7% | 42.1% | 35.2% | 9.8% | 18.7% | 12.7% | 68.5% | Activity (K562 [9]): 16.2%
6.36 µM | 2750 nM | 4270 nM | 5080 nM | 8870 nM | 30.1 µM | 40.5 µM | 7920 nM | 1920 nM | CCC(=O)Nc1ccccc1C#C/C=C\C#Cc1ccccc1C(F)(F)F | 10 µM | 4760 nM | 12000 nM | 4040 nM | 14.6% | 51.9% | 33.5% | 15.3% | 1.2% | 16.1% | 82.7% | Activity (K562 [9]): 26.11%
0.44 µM | 210 nM | 1530 nM | 1320 nM | 1030 nM | 10.5 µM | 10.1 µM | 1190 nM | 900 nM | CSc1ccccc1C#C/C=C\C#Cc1ccccc1N1CCCC1=O | 5.02 µM | 2340 nM | 3000 nM | 1440 nM | 49.3% | 0% | 51.7% | 15.39% | 7.7% | 22.9% | 69.4% | Activity (K562 [9]): 17.79%
– | – | – | – | – | – | – | – | – | Nc1ccccc1C#C/C=C\C#Cc1ccccc1C(F)(F)F | – | – | – | – | – | – | – | – | – | 19.3% | 73.9% | Activity (K562 [10]): 6.7%; Activity (K562 [11]): 19.4%; Activity (HeLa): Active; Activity (K562 [12]): Dose-dependent effect; Activity (K562 [13]): Active; Activity (K562 [14]): Active
